Test results published in ChEMBL document CHEMBL1255566, “Rigid analogues of the α2-adrenergic blocker atipamezole: small changes, big consequences” (J Med Chem, 2010).

Tests used:
[1] = molecular target: T1, Alpha-2A adrenergic receptor (Homo sapiens) (UniProt P08913); experiment: Antagonist activity at human adrenergic alpha2A receptor expressed in CHO cells assessed as inhibition of adrenaline-induced [35S]GTPgammaS binding after 30 mins by scintillation counting; format: functional, cell-based
T1 sequence (whole entry): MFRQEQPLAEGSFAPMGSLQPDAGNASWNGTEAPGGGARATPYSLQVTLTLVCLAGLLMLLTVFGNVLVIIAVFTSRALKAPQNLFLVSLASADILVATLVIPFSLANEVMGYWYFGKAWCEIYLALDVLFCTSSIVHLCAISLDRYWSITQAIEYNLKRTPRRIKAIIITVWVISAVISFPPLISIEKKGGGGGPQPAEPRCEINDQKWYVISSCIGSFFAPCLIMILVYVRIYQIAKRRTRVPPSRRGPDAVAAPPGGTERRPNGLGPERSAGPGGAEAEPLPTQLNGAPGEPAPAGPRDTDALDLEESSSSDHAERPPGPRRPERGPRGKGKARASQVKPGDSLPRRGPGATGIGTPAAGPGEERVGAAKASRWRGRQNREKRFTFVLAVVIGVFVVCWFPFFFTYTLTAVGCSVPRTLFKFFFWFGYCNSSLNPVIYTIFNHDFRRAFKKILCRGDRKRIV
How it was run: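 Inhibition of adrenaline-stimulated [35S]GTPγS binding in CHO cells expressing human α2A receptors. Compounds were also run alone to check for any stimulation of [35S]GTPγS binding. Antagonist potency is reported as pKB, taken as the potency that inhibits 50% of adrenaline-induced binding.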

[2] = molecular target: T2, Alpha-1B adrenergic receptor (Homo sapiens, UniProt P35368); experiment: Displacement of [3H]-prazosin from human adrenergic alpha-1b receptor expressed in CHO cells after 120 mins by liquid scintillation counting; format: cell-based
T2 sequence (P35368 whole entry): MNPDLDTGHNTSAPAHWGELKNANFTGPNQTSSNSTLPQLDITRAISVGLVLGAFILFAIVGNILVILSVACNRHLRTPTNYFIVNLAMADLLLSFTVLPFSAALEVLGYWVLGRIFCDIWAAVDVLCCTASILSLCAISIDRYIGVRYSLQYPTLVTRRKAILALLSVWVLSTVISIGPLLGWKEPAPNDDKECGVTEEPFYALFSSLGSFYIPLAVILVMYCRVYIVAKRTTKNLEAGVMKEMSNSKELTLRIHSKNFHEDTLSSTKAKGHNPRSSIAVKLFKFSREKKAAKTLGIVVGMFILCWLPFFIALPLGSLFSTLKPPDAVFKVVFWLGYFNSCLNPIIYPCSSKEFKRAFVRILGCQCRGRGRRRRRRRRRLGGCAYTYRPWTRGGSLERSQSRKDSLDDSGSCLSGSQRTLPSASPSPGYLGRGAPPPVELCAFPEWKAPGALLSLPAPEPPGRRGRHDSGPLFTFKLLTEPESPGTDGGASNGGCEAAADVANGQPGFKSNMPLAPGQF
How it was run: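 Competition binding at human α1b receptors stably expressed in CHO cells. Affinity values are means ± SEM of at least two experiments, each in duplicate.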

[3] = molecular target: T3, Alpha-2B adrenergic receptor (Homo sapiens, UniProt P18089); experiment: Displacement of [3H]-RX821002 from human adrenergic alpha2B receptor expressed in rat C6 cells after 120 mins by liquid scintillation counting; format: cell-based
T3 sequence (P18089 whole entry): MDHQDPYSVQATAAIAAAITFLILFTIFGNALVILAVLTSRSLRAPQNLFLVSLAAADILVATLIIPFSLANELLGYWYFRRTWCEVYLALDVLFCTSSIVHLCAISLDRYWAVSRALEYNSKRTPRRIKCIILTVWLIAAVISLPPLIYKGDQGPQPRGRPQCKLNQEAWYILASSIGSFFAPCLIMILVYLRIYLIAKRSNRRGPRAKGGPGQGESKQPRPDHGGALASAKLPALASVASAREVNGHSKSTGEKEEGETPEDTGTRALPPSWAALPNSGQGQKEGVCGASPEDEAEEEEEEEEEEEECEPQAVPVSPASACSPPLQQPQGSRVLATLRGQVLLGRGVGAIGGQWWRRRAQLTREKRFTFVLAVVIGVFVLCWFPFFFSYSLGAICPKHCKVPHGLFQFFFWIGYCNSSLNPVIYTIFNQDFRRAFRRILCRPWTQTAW

[4] = tested on: Mus musculus; experiment: Antihypothermic activity in po dosed NMRI mouse assessed as inhibition of guanabenz-induced hypothermia administered 35 mins before guanabenz challenge measured after 25 mins; format: functional
How it was run: (§1)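 Mice got the compound by intraperitoneal injection or oral gavage before guanabenz challenge, and reversal of guanabenz-induced hypothermia was scored. Five animals were tested per dose. ED50 is the dose giving an inhibitory effect in 50% of guanabenz-treated animals, with 95% confidence limits.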

[5] = molecular target: T4, Alpha-2A adrenergic receptor (Homo sapiens, UniProt P08913); experiment: Displacement of [3H]-RX821002 from human adrenergic alpha2A receptor expressed in rat C6 cells after 120 mins by liquid scintillation counting; format: cell-based
T4 sequence (P08913 whole entry): T1 sequence (whole entry)
How it was run: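 Competition binding at human α2A receptors expressed in C6 glial cells. Affinity values are means ± SEM of at least two experiments, each in duplicate.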

[6] = tested on: Mus musculus; experiment: Antihypothermic activity in ip dosed NMRI mouse assessed as inhibition of guanabenz-induced hypothermia administered 5 mins before guanabenz challenge measured after 25 mins; format: functional; how it was run: as §1
[7] = tested on: Mus musculus; experiment: Ratio of ED50 for santihypothermic activity in po dosed NMRI mouse to ED50 for antihypothermic activity in ip dosed NMRI mouse; format: functional
How it was run: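 Guanabenz-induced hypothermia in mice, five animals per dose. ED50 (the dose inhibiting hypothermia in 50% of guanabenz-treated animals) was obtained after oral gavage and after intraperitoneal injection, and the ratio po/ip was then calculated.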

[8] = molecular target: T5, Alpha-2C adrenergic receptor (Homo sapiens, UniProt P18825); experiment: Displacement of [3H]-RX821002 from human adrenergic Alpha-2C receptor expressed in rat C6 cells after 120 mins by liquid scintillation counting; format: cell-based
T5 sequence (P18825 whole entry): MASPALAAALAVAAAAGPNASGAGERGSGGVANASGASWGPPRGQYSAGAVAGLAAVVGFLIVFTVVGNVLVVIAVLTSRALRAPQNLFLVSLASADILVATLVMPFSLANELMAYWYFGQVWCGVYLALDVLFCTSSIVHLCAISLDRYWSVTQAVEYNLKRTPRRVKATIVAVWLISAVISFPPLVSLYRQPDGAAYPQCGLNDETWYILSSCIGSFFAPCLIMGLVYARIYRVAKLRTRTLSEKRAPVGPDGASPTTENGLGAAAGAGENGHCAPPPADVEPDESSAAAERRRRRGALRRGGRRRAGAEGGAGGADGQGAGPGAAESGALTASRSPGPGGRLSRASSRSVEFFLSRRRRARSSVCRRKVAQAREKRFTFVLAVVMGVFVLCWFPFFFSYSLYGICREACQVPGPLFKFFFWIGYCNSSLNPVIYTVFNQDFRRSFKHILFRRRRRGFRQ

[9] = tested on: Rattus norvegicus; experiment: Cardiotoxicity in pithed Sprague-Dawley rat assessed as increase of diastolic pressure at 2.5 ug/kg, iv in presence of rauwolscine; format: toxicity, organism-based; conditions: in vivo, 0.0025 mg/kg
[10] = tested on: Rattus norvegicus; experiment: Cardiotoxicity in pithed Sprague-Dawley rat assessed as increase of diastolic pressure at 2.5 ug/kg, iv in presence of prazosin; format: toxicity, organism-based; conditions: in vivo, 0.0025 mg/kg
[11] = tested on: Rattus norvegicus; experiment: Cardiotoxicity in pithed Sprague-Dawley rat assessed as increase of diastolic pressure at > 0.63 ug/kg, iv; format: toxicity, organism-based; conditions: in vivo, 0.00063 mg/kg
[12] = tested on: Rattus norvegicus; experiment: Cardiotoxicity in anesthetized Sprague-Dawley rat assessed as increase of diastolic pressure at up to 0.16 ug/kg, iv; format: toxicity, organism-based; conditions: in vivo, 0.00016 mg/kg
[13] = tested on: Rattus norvegicus; experiment: Cardiotoxicity in anesthetized Sprague-Dawley rat assessed as increase of diastolic pressure at 10 ug/kg, iv; format: toxicity, organism-based; conditions: in vivo, 0.01 mg/kg
[14] = tested on: Mus musculus; experiment: Increase of normetanephrine level in NMRI mouse cortex at 0.16 to 10 mg/kg, ip after 1 hr microwave irradiation; format: functional; conditions: dose mg/kg 0.16-10; route intraperitoneal
How it was run: (§2)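 Single intraperitoneal dose; mice were killed by head-focused microwave irradiation 1 h later. Frontal cortex normetanephrine, an extracellular noradrenaline metabolite, was measured and expressed as increase relative to control animals, giving dose-response data across 0.16 to 10 mg/kg.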

[15] = tested on: Mus musculus; experiment: Increase of normetanephrine level in ip dosed NMRI mouse cortex after 1 hr microwave irradiation; format: functional, organism-based; how it was run: as §2
[16] = tested on: Mus musculus; experiment: Increase of normetanephrine level in NMRI mouse cortex at 10 mg/kg, ip after 1 hr microwave irradiation; format: functional; conditions: route intraperitoneal; how it was run: as §2
[17] = Mus musculus, NMRI, po, read-out: ED50
[18] = Mus musculus, NMRI, ip, read-out: ED50

pKb [1]	Ki [2] [nM]	Ki [3] [nM]	Ki [5] [nM]	Ki [8] [nM]	SMILES	ED50 [4, 17] [mg/kg]	ED50 [6, 18] [mg/kg]	Ratio ED50 [7]	Activity [9]	Activity [10]	ED50 [4] [mg/kg]	Activity [11]	Activity [12]	ED50 [6] [mg/kg]	Activity [13] [mmHg]	Activity [14] [%]	Activity [15]	Activity [16] [%]
8.66	39.8	0.912	0.447	2.82	C[C@]12CC1(c1c[nH]cn1)Cc1ccccc12 (single isomer, unassigned)	0.66	0.06	11										
	3.55	0.275	0.0794	0.263	c1ccc2c(c1)C[C@]1(c3cnc[nH]3)C[C@H]21 (stereo in doubt; (+)-1)			3.5	Non-toxic	Toxic	0.07	Toxic	Non-toxic	0.02	26	3096		
9.64					c1ccc2c(c1)C[C@]1(c3c[nH]cn3)C[C@H]21 (stereo in doubt; (+)-1)												Dose-dependent effect	
7.84	2090	6.76	7.24	13.8	CCC1(c2c[nH]cn2)Cc2ccc(F)cc2C1 (configuration not stated) [FIPAMEZOLE]	1.87	0.47	4										247

Further lines, the molecule ahead of its results:

SMILES	pKb [1]	Ki [2] [nM]	Ki [3] [nM]	Ki [5] [nM]	Ki [8] [nM]	ED50 [4, 17] [mg/kg]	ED50 [6, 18] [mg/kg]	Ratio ED50 [7]	Activity [9]	Activity [10]	ED50 [4] [mg/kg]	Activity [11]	Activity [12]	ED50 [6] [mg/kg]	Activity [13] [mmHg]	Activity [14] [%]	Activity [15]	Activity [16] [%]
CCO[C@H]1c2ccccc2[C@H]2C[C@]21c1c[nH]cn1 (relative stereo)	8.36	39.8	9.77	3.31	10.2	0.03	0.16	0.2										
CC[C@H]1c2ccccc2[C@H]2C[C@]21c1c[nH]cn1 (relative stereo)	8.91	40.7	1.62	0.513	1.26	0.04	0.03	1.3										
CC1(C)C2c3ccccc3C[C@@]21c1c[nH]cn1 (single isomer, unassigned)	8.97	178	1.15	1.07	1.17	0.47	0.07	6.7										
CCC1(c2c[nH]cn2)Cc2ccccc2C1 [ATIPAMEZOLE]	8.05					1.95	0.19	10.3										258
CNCCCN1c2ccccc2CCc2ccccc21 [DESIPRAMINE]																		223
